In ChEMBL document CHEMBL1165909, “Analgesic, anti-pyretic and DNA cleavage studies of novel pyrimidine derivatives of coumarin moiety” (Eur J Med Chem, 2010) one finds T, Time and Activity data, which are given here for eleven molecules.

Data set [1] deals with Rattus norvegicus. Put plainly: Antipyretic activity against brewer's yeast-induced hyperthermia in albino Wistar rat assessed as change in rectal temperature at 100 mg/kg, po after 1 hr (reference value: 33.78 +/- 0.18 degC). It is filed as functional.
Data set [2] deals with Rattus norvegicus. As to the kind of experiment: Analgesic activity in albino Wistar rat assessed as reaction time required for tail flicking at 25 mg/kg, po after 30 mins by tail-flick method (reference value: 3.97 +/- 0.287 sec). It is filed as functional.
Data set [3] concerns Rattus norvegicus. Put plainly: Antipyretic activity against brewer's yeast-induced hyperthermia in albino Wistar rat assessed as change in rectal temperature at 100 mg/kg, po after 5 hrs (reference value: 34.36 +/- 0.14 degC). It is filed as functional.
Data set [4] concerns Rattus norvegicus. Put plainly: Acute toxicity in albino Wistar rat assessed as haemorrhagic spots at up to 3 g/kg, po after 24 hrs. It is filed as organism-based. The settings on record: in vivo, 3000 mg/kg. Put shortly:
(§1)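 Albino rats of either sex, groups of six, dosed from 100 up to 3000 mg kg^-1 body weight. Watched continuously for 8 h for signs such as altered motor activity, ataxia, tremors, convulsions, sedation and lacrimation. Killed at 24 h; stomach, intestine and liver inspected under magnifying lenses for ulcer-haemorrhagic spots.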

The subject of the next data set is Nucleic Acid. As to the kind of experiment: Induction of Escherichia coli DNA cleavage at 25 mg after 24 hrs by agarose gel electrophoresis method. It is filed as nucleic-acid assay. The method, boiled down: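 E. coli grown in nutrient broth 24 h at 37 °C. Genomic DNA isolated by SDS lysis, phenol (55 °C, 10 min), chloroform:isoamyl alcohol extraction and ethanol precipitation, dissolved in TAE. Compounds at 1 mg/ml in DMF added to DNA, incubated 2 h at 37 °C. Run on agarose gel at 50 V about 30 min, stained with ethidium bromide, bands compared with DNA marker.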

The test system of data set [5] is Rattus norvegicus. Put plainly: Acute toxicity in albino Wistar rat assessed as sedation at up to 3 g/kg, po after 24 hrs. The format is organism-based. The settings on record: in vivo, 3000 mg/kg. The method, boiled down: as §1
Data set [6] deals with Rattus norvegicus. Put plainly: Acute toxicity in albino Wistar rat assessed as ulceration at up to 3 g/kg, po after 24 hrs. The settings on record: in vivo, 3000 mg/kg. The format is organism-based. The method, boiled down:
as §1

For data set [7], the system named is Rattus norvegicus. Put plainly: Antipyretic activity against brewer's yeast-induced hyperthermia in albino Wistar rat assessed as change in rectal temperature at 100 mg/kg, po after 6 hrs (reference value: 33.44 +/- 0.18 degC). The format is functional.
Data set [8] has as its system Rattus norvegicus. Put plainly: Analgesic activity in albino Wistar rat assessed as reaction time required for tail flicking at 25 mg/kg, po after 60 mins by tail-flick method (reference value: 4 +/- 0.360 sec). The format is functional. (In hot-plate and tail-flick tests a longer latency is read as antinociception.)
Data set [9] deals with Rattus norvegicus. Put plainly: Acute toxicity in albino Wistar rat assessed as convulsion at up to 3 g/kg, po after 24 hrs. It is filed as organism-based. The settings on record: in vivo, 3000 mg/kg. Put shortly: as §1
Data set [10] concerns Rattus norvegicus. Put plainly: Antipyretic activity against brewer's yeast-induced hyperthermia in albino Wistar rat assessed as change in rectal temperature at 100 mg/kg, po after 3 hrs (reference value: 32.80 +/- 0.09 degC). It is filed as functional.
The subject of data set [11] is Rattus norvegicus. Put plainly: Acute toxicity in albino Wistar rat assessed as tremors at up to 3 g/kg, po after 24 hrs. The format is organism-based. The settings on record: in vivo, 3000 mg/kg. The method, boiled down: as §1
In data set [12] the test system is Rattus norvegicus. As to the kind of experiment: Acute toxicity in albino Wistar rat assessed as intestine ulcerhaemorrhagic spots at up to 3 g/kg, po after 24 hrs. To be noted: in vivo, 3000 mg/kg. It is filed as organism-based. Put shortly:
as §1

In data set [13] the test system is Rattus norvegicus. Put plainly: Acute toxicity in albino Wistar rat assessed as mortality at up to 3 g/kg, po after 24 hrs. It is filed as organism-based. To be noted: in vivo, 3000 mg/kg. Put shortly: as §1
The subject of data set [14] is Rattus norvegicus. As to the kind of experiment: Acute toxicity in albino Wistar rat assessed as stomach ulcerhaemorrhagic spots at up to 3 g/kg, po after 24 hrs. The format is organism-based. The settings on record: in vivo, 3000 mg/kg. The method, boiled down: as §1
Data set [15] relates to Rattus norvegicus. Put plainly: Analgesic activity in albino Wistar rat assessed as reaction time required for tail flicking at 25 mg/kg, po after 90 mins by tail-flick method (reference value: 3.87 +/- 0.355 sec). The format is functional.

Molecules are shown by their SMILES. The source made the active and inactive calls. No cut-off for these calls is given here.

As to `Cc1ccc2c(COc3ccc(-c4cc(-c5ccccc5)nc(N)n4)cc3)cc(=O)oc2c1`, the T in the data set with Rattus norvegicus [1] amounted to 32.74 °C; with Rattus norvegicus [3] it was 33.8 °C; in the data set with Rattus norvegicus [7] it was 32.8 °C; with Rattus norvegicus [10] it was 32.6 °C. The Time with Rattus norvegicus [2] is reported as 5.1 s; in the data set with Rattus norvegicus [8], 6.75 s; in the data set on Rattus norvegicus [15], 7.5 s. The Activity result in the data set on Rattus norvegicus [4], in the data set on Rattus norvegicus [5], in the data set with Rattus norvegicus [6], in the data set with Rattus norvegicus [9], in the data set with Rattus norvegicus [11] and in the data set on Rattus norvegicus [12] was “Non-toxic” each time. The Activity result with Rattus norvegicus [13] and with Rattus norvegicus [14] was “Non-toxic” throughout. Also, in the data set with Nucleic Acid, the result was Active.

Regarding `Cc1ccc2oc(=O)cc(COc3ccc(-c4cc(-c5ccccc5)nc(O)n4)cc3)c2c1`, the T in the data set with Rattus norvegicus [1] turned out to be 33.18 °C; in the data set with Rattus norvegicus [3] it was 33.12 °C; in the data set on Rattus norvegicus [7] it was 32.97 °C; with Rattus norvegicus [10], 32.31 °C. Moreover, the results for the Time with Rattus norvegicus [2], with Rattus norvegicus [8] and in the data set with Rattus norvegicus [15] were 4.48 s, 5.46 s and 6.2 s, respectively. Besides, the Activity result in the data set with Rattus norvegicus [4], with Rattus norvegicus [5], in the data set on Rattus norvegicus [6], with Rattus norvegicus [9], with Rattus norvegicus [11] and in the data set on Rattus norvegicus [12] was “Non-toxic” throughout. Besides, the Activity entry in the data set with Rattus norvegicus [13] and with Rattus norvegicus [14] was “Non-toxic” throughout. Further, the outcome with Nucleic Acid was Active.

For `Cc1c(N(C)CS(=O)(=O)[O-])c(=O)n(-c2ccccc2)n1C.[Na+]` [DIPYRONE SODIUM], the results for the Time with Rattus norvegicus [2], with Rattus norvegicus [8] and with Rattus norvegicus [15] were 5.77 s, 8.76 s and 9.02 s, respectively.

As to `Cc1ccc2c(COc3ccc(-c4cc(-c5ccccc5)nc(O)n4)cc3)cc(=O)oc2c1`, the T with Rattus norvegicus [1] worked out at 32.4 °C; with Rattus norvegicus [3], 33.1 °C; in the data set with Rattus norvegicus [7], 32.4 °C; in the data set with Rattus norvegicus [10], 32.84 °C. For the same molecule, the Time with Rattus norvegicus [2] came out at 4.5 s; with Rattus norvegicus [8], 6.25 s; in the data set on Rattus norvegicus [15], 7.75 s. For the same molecule, the Activity result in the data set on Rattus norvegicus [4], in the data set with Rattus norvegicus [5], in the data set with Rattus norvegicus [6], with Rattus norvegicus [9], in the data set on Rattus norvegicus [11] and in the data set on Rattus norvegicus [12] was “Non-toxic” in each case. For the same molecule, the Activity result in the data set with Rattus norvegicus [13] and with Rattus norvegicus [14] was “Non-toxic” throughout. Moreover, the outcome with Nucleic Acid was Active.

For `Nc1nc(-c2ccccc2)cc(-c2ccc(OCc3cc(=O)oc4c3ccc3ccccc34)cc2)n1`, the T in the data set with Rattus norvegicus [1] was 32.68 °C; in the data set on Rattus norvegicus [3], 32.51 °C; with Rattus norvegicus [7], 32.09 °C; with Rattus norvegicus [10] it was 31.4 °C. Moreover, the Time with Rattus norvegicus [2] was found to be 4.04 s; in the data set on Rattus norvegicus [8], 4.75 s; in the data set on Rattus norvegicus [15], 5 s. The Activity entry with Rattus norvegicus [4], in the data set on Rattus norvegicus [5], in the data set with Rattus norvegicus [6], in the data set on Rattus norvegicus [9], in the data set on Rattus norvegicus [11] and in the data set on Rattus norvegicus [12] was “Non-toxic” in each case. Further, the Activity entry in the data set with Rattus norvegicus [13] and in the data set with Rattus norvegicus [14] was “Non-toxic” in each case.

For the molecule `Nc1nc(-c2ccccc2)cc(-c2ccc(OCc3cc(=O)oc4ccc(Cl)cc34)cc2)n1`, the T with Rattus norvegicus [1] stood at 32.74 °C; with Rattus norvegicus [3] it was 32.09 °C; in the data set on Rattus norvegicus [7], 32.54 °C; in the data set on Rattus norvegicus [10] it was 32.45 °C. Besides, the Time turned out to be 5.02 s in the data set with Rattus norvegicus [2], 7 s with Rattus norvegicus [8] and 7.1 s with Rattus norvegicus [15]. Moreover, the Activity result in the data set on Rattus norvegicus [4], in the data set on Rattus norvegicus [5], with Rattus norvegicus [6], in the data set on Rattus norvegicus [9], in the data set with Rattus norvegicus [11] and with Rattus norvegicus [12] was “Non-toxic” each time. Moreover, the Activity entry with Rattus norvegicus [13] and in the data set with Rattus norvegicus [14] was “Non-toxic” in each case.

For the molecule `Cc1ccc2oc(=O)cc(COc3ccc(-c4cc(-c5ccccc5)nc(N)n4)cc3)c2c1`, the T in the data set on Rattus norvegicus [1] turned out to be 32.66 °C; in the data set on Rattus norvegicus [3], 33.3 °C; in the data set on Rattus norvegicus [7] it was 33 °C; with Rattus norvegicus [10], 31.68 °C. Moreover, the values for the Time in the data set with Rattus norvegicus [2], in the data set on Rattus norvegicus [8] and with Rattus norvegicus [15] were 4.75 s, 6.75 s and 7.25 s, respectively. In addition, the Activity result with Rattus norvegicus [4], in the data set with Rattus norvegicus [5], in the data set with Rattus norvegicus [6], in the data set with Rattus norvegicus [9], in the data set with Rattus norvegicus [11] and in the data set with Rattus norvegicus [12] was “Non-toxic” throughout. The Activity entry in the data set on Rattus norvegicus [13] and in the data set on Rattus norvegicus [14] was “Non-toxic” each time.

Regarding `O=c1cc(COc2ccc(-c3cc(-c4ccccc4)nc(S)n3)cc2)c2cc(Cl)ccc2o1`, the T with Rattus norvegicus [1] was determined as 32.5 °C; with Rattus norvegicus [3], 32.84 °C; in the data set on Rattus norvegicus [7], 32.84 °C; in the data set with Rattus norvegicus [10], 32.61 °C. Also, the values for the Time in the data set on Rattus norvegicus [2], with Rattus norvegicus [8] and with Rattus norvegicus [15] were 5.1 s, 7.54 s and 8.5 s, respectively. The Activity entry with Rattus norvegicus [4], in the data set on Rattus norvegicus [5], with Rattus norvegicus [6], in the data set with Rattus norvegicus [9], in the data set with Rattus norvegicus [11] and in the data set on Rattus norvegicus [12] was “Non-toxic” each time. Besides, the Activity result in the data set on Rattus norvegicus [13] and in the data set on Rattus norvegicus [14] was “Non-toxic” in each case.

`O=c1cc(COc2ccc(-c3cc(-c4ccccc4)nc(S)n3)cc2)c2c(ccc3ccccc32)o1`: the T in the data set with Rattus norvegicus [1] came to 32.92 °C; in the data set with Rattus norvegicus [3], 33.01 °C; in the data set with Rattus norvegicus [7], 32.66 °C; in the data set on Rattus norvegicus [10], 31.98 °C. The Time in the data set with Rattus norvegicus [2] came to 4.25 s; in the data set on Rattus norvegicus [8], 4.5 s. Besides, the Activity entry in the data set with Rattus norvegicus [4], with Rattus norvegicus [5], in the data set with Rattus norvegicus [6], with Rattus norvegicus [9], in the data set on Rattus norvegicus [11] and in the data set with Rattus norvegicus [12] was “Non-toxic” throughout. Also, the Activity entry in the data set on Rattus norvegicus [13] and with Rattus norvegicus [14] was “Non-toxic” each time. Besides, the outcome with Nucleic Acid was Active.

In the case of `Cc1ccc2oc(=O)cc(COc3ccc(-c4cc(-c5ccccc5)nc(S)n4)cc3)c2c1`, the T in the data set on Rattus norvegicus [1] was determined as 32.55 °C; with Rattus norvegicus [3], 32.8 °C; in the data set on Rattus norvegicus [7], 31.98 °C; in the data set on Rattus norvegicus [10] it was 32.77 °C. For the same molecule, the Time with Rattus norvegicus [2] is reported as 4.5 s; in the data set with Rattus norvegicus [8] it was 6.5 s; in the data set on Rattus norvegicus [15] it was 7.45 s. In addition, the Activity result in the data set with Rattus norvegicus [4], in the data set on Rattus norvegicus [5], in the data set with Rattus norvegicus [6], in the data set with Rattus norvegicus [9], in the data set on Rattus norvegicus [11] and in the data set on Rattus norvegicus [12] was “Non-toxic” each time. The Activity result in the data set with Rattus norvegicus [13] and in the data set with Rattus norvegicus [14] was “Non-toxic” in each case.

As for `Nc1nc(-c2ccccc2)cc(-c2ccc(OCc3cc(=O)oc4ccc5ccccc5c34)cc2)n1`, the T in the data set with Rattus norvegicus [1] was 32.8 °C; with Rattus norvegicus [3] it was 32.22 °C; in the data set on Rattus norvegicus [7], 31.88 °C; in the data set with Rattus norvegicus [10] it was 31.84 °C. Besides, the figures for the Time in the data set with Rattus norvegicus [2], in the data set on Rattus norvegicus [8] and in the data set with Rattus norvegicus [15] were 4 s, 7.25 s and 8 s, respectively. Also, the Activity result in the data set on Rattus norvegicus [4], in the data set on Rattus norvegicus [5], in the data set with Rattus norvegicus [6], with Rattus norvegicus [9], with Rattus norvegicus [11] and in the data set on Rattus norvegicus [12] was “Non-toxic” in each case. Besides, the Activity result with Rattus norvegicus [13] and in the data set on Rattus norvegicus [14] was “Non-toxic” each time.
